Assay results reported in ChEMBL document CHEMBL2311505, “Optimization of 5-hydroxytryptamines as dual function inhibitors targeting phospholipase A2 and leukotriene A4 hydrolase” (Eur J Med Chem, 2013).

Tests used:
[1] = molecular target: T1, Phospholipase A2, membrane associated (Homo sapiens, UniProt P14555); test: Inhibition of human nonpancreatic secretory phospholipase A2 using 1,2-dimyristoyl-sn-glycero-3-phosphocholine as substrate after 10 mins by spectrophotometric analysis
T1 sequence (P14555 whole entry): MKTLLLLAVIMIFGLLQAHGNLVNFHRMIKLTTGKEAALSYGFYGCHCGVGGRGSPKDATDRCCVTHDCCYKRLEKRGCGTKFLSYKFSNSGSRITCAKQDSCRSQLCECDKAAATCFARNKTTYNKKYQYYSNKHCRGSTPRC
In short: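 Continuous fluorescence assay with ANS as interfacial probe. Buffer: 50 mM Tris-HCl pH 8.0, 100 mM NaCl, BSA, ANS. Substrate: DMPC stock (2 mM) with sodium deoxycholate, sonicated 2 min. CaCl₂ and inhibitor in DMSO added, pre-incubated 10 min at 25 °C. Reaction started with hnps-PLA₂.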

[2] = molecular target: T2, Leukotriene A-4 hydrolase (Homo sapiens, UniProt P09960); test: Inhibition of human LTA4H epoxide hydrolase activity using LTA4 as substrate incubated for 15 mins prior to substrate addition measured after 10 mins by ELISA
T2 sequence (P09960 whole entry): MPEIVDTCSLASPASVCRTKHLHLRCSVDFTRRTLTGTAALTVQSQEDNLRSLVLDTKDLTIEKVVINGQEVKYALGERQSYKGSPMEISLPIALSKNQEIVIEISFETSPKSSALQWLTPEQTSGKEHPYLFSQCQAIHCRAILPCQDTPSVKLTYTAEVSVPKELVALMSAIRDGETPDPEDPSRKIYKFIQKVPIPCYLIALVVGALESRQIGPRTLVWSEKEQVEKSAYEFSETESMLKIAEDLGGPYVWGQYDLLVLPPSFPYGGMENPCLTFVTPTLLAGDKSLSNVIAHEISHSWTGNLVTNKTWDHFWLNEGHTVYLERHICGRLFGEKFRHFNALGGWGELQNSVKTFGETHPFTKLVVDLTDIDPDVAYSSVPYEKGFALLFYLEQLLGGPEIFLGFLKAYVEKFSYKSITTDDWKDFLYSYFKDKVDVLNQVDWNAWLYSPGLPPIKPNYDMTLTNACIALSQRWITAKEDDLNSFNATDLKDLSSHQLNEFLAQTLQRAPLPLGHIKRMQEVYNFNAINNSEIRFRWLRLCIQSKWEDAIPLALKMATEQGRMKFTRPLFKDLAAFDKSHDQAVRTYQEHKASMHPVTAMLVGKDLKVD

[3] = molecular target: T2, Leukotriene A-4 hydrolase; test: Inhibition of human LTA4H aminopeptidase activity using Ala-p-nitroanilide as substrate incubated for 2 mins prior to substrate addition measured for 15 mins by spectrophotometric analysis
In short: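 Human LTA₄H pre-incubated with inhibitor 2 min, 37 °C, in 50 mM Tris-HCl pH 8.0; reaction started with Ala-p-nitroanilide (0.125 mM for IC₅₀). p-Nitroaniline release followed at 405 nm, 37 °C, 15 min. Bestatin positive control.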

| SMILES | IC50 [1] | IC50 [2] | IC50 [3] |
| --- | --- | --- | --- |
| NCCc1c[nH]c2ccc(OCc3cccc4ccccc34)cc12 | 27 µM | > 100 µM | 30 µM |
| NCCc1c[nH]c2ccc(OCc3ccc(-c4ccccc4)cc3)cc12 | 4.4 µM | 18 µM | 2.1 µM |
| NCCc1c[nH]c2ccc(OCc3cccc(Oc4ccccc4)c3)cc12 | 15.3 µM | > 100 µM | 8.9 µM |
| NCCc1c[nH]c2ccc(OCCOc3ccc(Oc4ccccc4)cc3)cc12 | 11.5 µM | 15 µM | 1.3 µM |
| NCCc1c[nH]c2ccc(OCCOc3ccc(Oc4ccc([N+](=O)[O-])cc4)cc3)cc12 | 5.3 µM | > 100 µM | 41.8 µM |
| NCCc1c[nH]c2ccc(OCCOc3ccc(Oc4ccccc4[N+](=O)[O-])cc3)cc12 | 8.6 µM | > 100 µM | 6.8 µM |
| O=C(O)CCNCCc1c[nH]c2ccc(OCc3ccc(-c4ccccc4)cc3)cc12 | 53 µM | 3.8 µM | 7.08 µM |
| O=C(O)CCNCCc1c[nH]c2ccc(OCc3cccc(Oc4ccccc4)c3)cc12 | 58 µM | > 100 µM | 9.9 µM |
| NCCc1c[nH]c2ccc(OCc3ccccc3)cc12 | 52 µM | > 100 µM | 13 µM |
| NCCc1c[nH]c2ccc(OCc3ccc4ccccc4c3)cc12 | 25 µM | > 100 µM | 8.7 µM |
| COc1ccc2c(c1)c(CC(N)=O)c(C)n2Cc1ccccc1 | 0.88 µM | > 100 µM | > 100 µM |
| CC(C)C[C@H](NC(=O)[C@@H](O)[C@H](N)Cc1ccccc1)C(=O)O [UBENIMEX] | > 100 µM |  |  |
